Results published in ChEMBL document CHEMBL4813918, “From off-to on-target: New BRAF-inhibitor-template-derived compounds selectively targeting mitogen activated protein kinase kinase 4 (MKK4)” (Eur J Med Chem, 2021).

What was measured:
[1] = biological target: T1, Dual specificity mitogen-activated protein kinase kinase 7 (Homo sapiens) (UniProt O14733); experiment: Binding affinity to wild type full length human MKK7 (M1 to R419 residues) expressed in mammalian expression system assessed as residual activity at 100 nM measured by Kinomescan assay
T1 sequence (whole entry): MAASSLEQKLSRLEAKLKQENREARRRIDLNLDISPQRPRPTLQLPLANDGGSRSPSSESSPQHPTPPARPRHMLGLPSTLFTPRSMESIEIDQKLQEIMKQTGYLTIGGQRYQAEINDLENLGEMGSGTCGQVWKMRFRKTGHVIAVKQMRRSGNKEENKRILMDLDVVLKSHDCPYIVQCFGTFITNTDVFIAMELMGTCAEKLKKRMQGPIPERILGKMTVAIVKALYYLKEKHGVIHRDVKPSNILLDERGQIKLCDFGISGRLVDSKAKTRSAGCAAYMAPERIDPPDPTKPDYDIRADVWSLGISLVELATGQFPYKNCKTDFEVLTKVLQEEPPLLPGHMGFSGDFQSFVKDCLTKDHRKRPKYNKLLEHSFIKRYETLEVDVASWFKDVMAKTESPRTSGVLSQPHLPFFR

[2] = biological target: Mitogen-activated protein kinase kinase kinase kinase 5 (Homo sapiens) (UniProt Q9Y4K4); experiment: Binding affinity to wild type partial length human MAP4K5 (M1 to P297) expressed in Bacterial expression system assessed as residual activity at 100 nM measured by Kinomescan assay relative to control
[3] = biological target: Mitogen-activated protein kinase kinase kinase 20 (Homo sapiens) (UniProt Q9NYL2); experiment: Binding affinity to wild type partial length human ZAK (M1 to L331) expressed in bacterial expression system assessed as residual activity at 100 nM measured by Kinomescan assay
[4] = biological target: T2, Dual specificity mitogen-activated protein kinase kinase 4 (Mus musculus, UniProt P47809); experiment: Binding affinity to GST tagged mouse MKK4 expressed in Escherichia coli expression system measured by Kinomescan assay
T2 sequence (P47809 whole entry): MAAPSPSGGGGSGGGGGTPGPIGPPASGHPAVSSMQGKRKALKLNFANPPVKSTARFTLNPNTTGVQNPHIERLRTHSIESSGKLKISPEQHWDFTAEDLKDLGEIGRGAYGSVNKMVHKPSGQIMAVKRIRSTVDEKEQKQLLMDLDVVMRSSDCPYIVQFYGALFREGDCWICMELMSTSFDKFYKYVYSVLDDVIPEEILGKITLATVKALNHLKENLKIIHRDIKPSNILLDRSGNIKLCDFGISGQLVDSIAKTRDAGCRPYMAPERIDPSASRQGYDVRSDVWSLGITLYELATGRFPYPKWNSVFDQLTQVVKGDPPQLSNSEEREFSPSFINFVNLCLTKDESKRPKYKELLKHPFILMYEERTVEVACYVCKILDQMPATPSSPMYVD
In short: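 Competition binding: compound competes with an immobilized multikinase inhibitor for the site on DNA-tagged MKK4. Bound kinase is quantified by qPCR. Kd values are determined in duplicate.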

Sequence of Mitogen-activated protein kinase kinase kinase kinase 5 (Homo sapiens) (Q9Y4K4 whole entry, looked up): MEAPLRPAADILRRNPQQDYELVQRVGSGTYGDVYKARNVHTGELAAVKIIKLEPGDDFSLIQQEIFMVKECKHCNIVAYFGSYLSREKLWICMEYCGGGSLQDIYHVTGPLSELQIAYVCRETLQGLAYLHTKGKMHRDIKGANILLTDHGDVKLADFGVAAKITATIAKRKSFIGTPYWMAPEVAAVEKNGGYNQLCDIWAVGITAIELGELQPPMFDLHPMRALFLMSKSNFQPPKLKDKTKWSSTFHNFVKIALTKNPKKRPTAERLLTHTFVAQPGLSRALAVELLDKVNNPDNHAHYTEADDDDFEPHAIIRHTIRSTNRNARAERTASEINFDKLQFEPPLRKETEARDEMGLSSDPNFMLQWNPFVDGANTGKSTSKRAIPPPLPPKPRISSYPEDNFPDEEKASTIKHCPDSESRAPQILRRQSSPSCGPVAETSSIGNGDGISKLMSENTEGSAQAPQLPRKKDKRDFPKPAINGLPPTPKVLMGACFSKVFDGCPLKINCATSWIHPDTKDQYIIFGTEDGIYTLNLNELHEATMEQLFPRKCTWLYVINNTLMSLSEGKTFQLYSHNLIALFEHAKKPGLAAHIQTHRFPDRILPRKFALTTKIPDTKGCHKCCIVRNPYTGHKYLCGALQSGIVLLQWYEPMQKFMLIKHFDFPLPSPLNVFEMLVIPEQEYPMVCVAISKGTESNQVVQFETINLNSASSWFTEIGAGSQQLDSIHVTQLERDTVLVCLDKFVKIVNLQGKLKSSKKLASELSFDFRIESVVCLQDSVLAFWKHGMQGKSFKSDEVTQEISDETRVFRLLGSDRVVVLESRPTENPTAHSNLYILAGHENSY
Sequence of Mitogen-activated protein kinase kinase kinase 20 (Homo sapiens) (Q9NYL2 2-800 limits assumed): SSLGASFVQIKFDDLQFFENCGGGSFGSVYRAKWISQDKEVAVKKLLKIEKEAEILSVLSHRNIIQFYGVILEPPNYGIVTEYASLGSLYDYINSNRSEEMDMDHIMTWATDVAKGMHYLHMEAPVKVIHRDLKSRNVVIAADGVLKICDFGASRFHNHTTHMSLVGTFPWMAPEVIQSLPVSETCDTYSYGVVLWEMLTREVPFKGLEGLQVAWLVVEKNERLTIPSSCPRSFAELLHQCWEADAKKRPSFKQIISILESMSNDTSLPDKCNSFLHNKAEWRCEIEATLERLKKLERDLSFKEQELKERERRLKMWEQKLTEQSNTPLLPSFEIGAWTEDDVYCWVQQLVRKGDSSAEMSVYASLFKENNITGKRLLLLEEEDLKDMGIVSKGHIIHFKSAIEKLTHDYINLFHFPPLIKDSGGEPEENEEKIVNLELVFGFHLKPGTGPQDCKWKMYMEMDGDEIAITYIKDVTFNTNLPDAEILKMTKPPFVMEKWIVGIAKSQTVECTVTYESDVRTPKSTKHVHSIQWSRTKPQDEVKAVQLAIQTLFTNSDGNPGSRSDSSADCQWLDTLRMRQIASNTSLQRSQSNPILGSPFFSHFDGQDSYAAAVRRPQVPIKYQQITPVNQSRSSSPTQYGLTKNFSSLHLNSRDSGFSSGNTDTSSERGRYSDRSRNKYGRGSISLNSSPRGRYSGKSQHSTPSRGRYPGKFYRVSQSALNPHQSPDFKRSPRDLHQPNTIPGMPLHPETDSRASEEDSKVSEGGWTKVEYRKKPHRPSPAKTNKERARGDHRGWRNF

Q: What does the source list for CCCS(=O)(=O)Nc1ccc(F)c(C(=O)c2c[nH]c3ncc(-c4ccc(Cl)cc4)cc23)c1F [VEMURAFENIB]?
A: Activity [1]: 100%; Activity [2]: 48%; Activity [3]: 5.3%; Kd [4]: 8.2 nM

Q: For COc1ncc(-c2cnc3[nH]cc(C(=O)c4cccc(NS(=O)(=O)Cc5ccccc5)c4F)c3c2)cn1, which Activity [1] is on record?
A: 70%

Q: And the Activity [2]?
A: 86%

Q: What about the Activity [3] of the same compound?
A: 38%

Q: What about the Kd [4] of the same compound?
A: 0.85 nM

Q: O=C(c1cccc(NS(=O)(=O)Cc2ccccc2)c1F)c1c[nH]c2ncc(-c3cnc(C4CC4)nc3)cc12 was tested. Which Activity [1] did it give?
A: 86%

Q: What about the Activity [2] of the same compound?
A: 82%

Q: What about the Activity [3] of the same compound?
A: 80%

Q: And the Kd [4]?
A: 1.1 nM

Q: Which Activity [1] does the source give for O=C(c1cccc(NS(=O)(=O)Cc2ccccc2)c1F)c1c[nH]c2ncc(-c3cc4c(cc3Cl)OCCO4)cc12 here?
A: 100%

Q: And the Activity [2]?
A: 98%

Q: And the Activity [3]?
A: 94%

Q: What about the Kd [4] of the same compound?
A: 3.5 nM

Q: Which Activity [1] does the source give for CCCS(=O)(=O)Nc1ccc(F)c(C(=O)c2c[nH]c3ncc(-c4cccs4)cc23)c1F here?
A: 98%

Q: What about the Activity [2] of the same compound?
A: 48%

Q: And the Activity [3]?
A: 2.9%

Q: With CCCS(=O)(=O)Nc1ccc(F)c(C(=O)c2c[nH]c3ncc(-c4ccc(OC)cc4OC)cc23)c1F as the compound, how does the Activity [1] read?
A: 87%

Q: And the Activity [2]?
A: 84%

Q: What about the Activity [3] of the same compound?
A: 1.6%

Q: What does the source list for CCS(=O)(=O)Nc1ccc(F)c(C(=O)c2c[nH]c3ncc(-c4ccc(Cl)cc4)cc23)c1F?
A: Activity [1]: 89%; Activity [2]: 82%; Activity [3]: 8.3%

Q: For O=C(c1c(F)ccc(NS(=O)(=O)Cc2ccccc2)c1F)c1c[nH]c2ncc(-c3ccc(Cl)cc3)cc12, which Activity [1] is on record?
A: 100%

Q: And the Activity [2]?
A: 94%

Q: And the Activity [3]?
A: 30%

Q: Which Activity [1] does the source give for CCCS(=O)(=O)Nc1ccc(F)c(C(=O)c2c[nH]c3ncc(-c4cc5c(cc4Cl)OCO5)cc23)c1F here?
A: 100%

Q: And the Activity [2]?
A: 99%

Q: And the Activity [3]?
A: 26%
